Activity calls are given as the source filed them. The rule behind the calls is not given here.

IC50, inhibition and Activity data for eight compounds are collected here from ChEMBL document CHEMBL4266022, “Azaphilone Derivatives from the Fungus Coniella fragariae Inhibit NF-κB Activation and Reduce Tumor Cell Migration” (J Nat Prod, 2018).

In experiment [1] the test system is MDA-MB-231. As to the kind of experiment: Cytotoxicity against human MDA-MB-231 cells assessed as decrease in cell viability after 24 hrs by cellTiter-Glo reagent based assay. Particulars: MDA-MB-231, 24 h. The class given is functional. The essentials:
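MDA-MB-231 cells (RPMI, 15% FCS, 37 °C, 5% CO2) seeded at 5600 cells/well in 384-well plates, cultured overnight, then treated 24 h. Viability by CellTiter-Glo luminescence. Positive control 5 μM staurosporine; 1% DMSO set as 100% viability.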

Experiment [2] concerns MDA-MB-231. As to the kind of experiment: Inhibition of cell migration in human MDA-MB-231 cells at 10 uM after 24 hrs by wound-scratch assay. The class given is functional. Particulars: MDA-MB-231, 24 h. The essentials: (§1)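 MDA-MB-231 cells seeded at 50 000 cells/well; scratch made after 24 h with automated wound maker. Compounds added, wound imaged every 2 h over 24 h by live-cell imager; migration into wound quantified.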

Experiment [3] in a line: Inhibition of NF-kappaB in human MDA-MB-231 cells assessed as reduction in TNFalpha-induced NF-kappaB activation incubated with compound for 20 mins followed by TNFalpha stimulation measured after 2 hrs by luminescence assay.
Experiment [4] concerns MDA-MB-231. As to the kind of experiment: Anti-invasive activity in human MDA-MB-231 cells assessed as inhibition of cell invasion into surrounding extracellular matrix at 10 uM after 24 hrs. Type of experiment: functional. Particulars: MDA-MB-231, 24 h. The method in brief:
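Spheroids formed from 3000 MDA-MB-231 cells/well with 0.25% matrigel in ultralow-attachment plates (centrifuged 10 min, 1000 rpm, 4 °C), 72 h formation. Embedded in matrigel:collagen R (1:1), polymerized 1 h at 37 °C. Invasion into matrix imaged daily over 3 days, quantified by image analysis.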

In experiment [5] the test system is MDA-MB-231. As to the kind of experiment: Inhibition of cell migration in human MDA-MB-231 cells at 5 uM after 24 hrs by wound-scratch assay. The class given is functional. The method in brief:
as §1

Experiment [6] concerns MDA-MB-231. As to the kind of experiment: Cytotoxicity against human MDA-MB-231 cells assessed as decrease in cell viability at 5 uM after 24 hrs by cellTiter-Glo reagent based assay. Type of experiment: functional. The essentials: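 MDA-MB-231 cells (RPMI, 15% FCS, 37 °C, 5% CO2) were seeded at 5600 cells/well, cultured overnight, then treated at 5 μM for 24 h. Viability was read by CellTiter-Glo luminescence and normalised to 1% DMSO as 100% viability.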

Regarding `CCCCC[C@H](O)CC(=O)C[C@H]1C2=COC(C)=CC2=C(C=O)C(=O)[C@]1(C)O`, the values for the concentration for half-maximal inhibition (IC50) in experiment [1] and in experiment [3] were 79.3 µM and 29.4 µM, respectively. Besides, at 10 µM the inhibition in experiment [2] was 83%.
With `CCCCC/C=C/C(=O)[C@H]1C(=O)O[C@@]2(C)C(=O)C(C=O)=C3C=C(C)OC=C3[C@H]12`, the IC50 is 21.5 µM in experiment [1] and 4.4 µM in experiment [3]. The inhibition at 10 µM turned out to be 52% in experiment [4] and 98% in experiment [2]. Further, in experiment [5] (MDA-MB-231, 24 h), the inhibition at 5 µM was found to be 60%.
Turning to `CCCCC[C@@H](CC(=O)C[C@H]1C2=COC(C)=CC2=C(C=O)C(=O)[C@]1(C)O)OC`, the results for the 50% inhibitory concentration (IC50) in experiment [1] and in experiment [3] were 21.6 µM and 11.3 µM, respectively. In addition, the inhibition entry in experiment [5] is “inactive”.
Turning to `CCCCC/C=C/C(=O)C[C@H]1C2=COC(C)=CC2=C(C=O)C(=O)[C@]1(C)O`, the values for the half-maximal inhibitory concentration (IC50) in experiment [1] and in experiment [3] were 18.6 µM and 37.8 µM, respectively. This compound registered an inhibition at 10 µM in experiment [2] of 78%.
For the compound `CCCCC[C@@H](O)CC(=O)C[C@H]1C2=COC(C)=CC2=C(C=O)C(=O)[C@]1(C)O`, the IC50 in experiment [1] was above 100 µM; in experiment [3], 70.7 µM. The inhibition result in experiment [5] was “inactive”.
Consider `CCCCCCCC(=O)[C@H]1C(=O)O[C@@]2(C)C(=O)C(C=O)=C3C=C(C)OC=C3[C@H]12`, for which the IC50 in experiment [1] is 19.6 µM; in experiment [3], above 100 µM.
Turning to `CCCCCC(CC(=O)[C@H]1C(=O)O[C@@]2(C)C(=O)C(C=O)=C3C=C(C)OC=C3[C@H]12)OC` (some centres not stated), the values for the half-maximal inhibitory concentration (IC50) in experiment [1] and in experiment [3] were 21 µM and above 100 µM, respectively.
Take `CN[C@@H]1C[C@H]2O[C@@](C)([C@@H]1OC)n1c3ccccc3c3c4c(c5c6ccccc6n2c5c31)C(=O)NC4` [STAUROSPORINE]: in experiment [6], the Activity is on record as 10.9%.
